Consider one compound from ChEMBL document CHEMBL4270643, “Structure-based drug design: Synthesis and biological evaluation of quinazolin-4-amine derivatives as selective Aurora A kinase inhibitors” (Eur J Med Chem, 2018).

Series [1] has as its target T1, Aurora kinase A (Homo sapiens, UniProt O14965).
T1 sequence (O14965 whole entry): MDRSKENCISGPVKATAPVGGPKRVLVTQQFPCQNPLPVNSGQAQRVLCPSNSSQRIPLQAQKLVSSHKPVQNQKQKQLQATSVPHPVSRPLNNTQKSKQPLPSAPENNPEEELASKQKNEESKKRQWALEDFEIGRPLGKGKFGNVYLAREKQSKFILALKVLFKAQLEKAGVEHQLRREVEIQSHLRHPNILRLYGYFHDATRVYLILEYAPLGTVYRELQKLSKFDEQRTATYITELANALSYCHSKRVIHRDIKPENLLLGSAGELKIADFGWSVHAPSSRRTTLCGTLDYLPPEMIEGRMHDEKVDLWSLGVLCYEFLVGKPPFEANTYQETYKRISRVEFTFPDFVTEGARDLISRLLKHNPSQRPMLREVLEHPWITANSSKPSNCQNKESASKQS
Kind of series: Inhibition of Aurora A (unknown origin) using FAM-labelled peptide as substrate pretreated for 10 mins followed by substrate addition and measured after 60 mins by fluorescence assay. The procedure, abridged: (§1)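 Kinase IC50 values are the mean of at least two independent experiments; selectivity is the Aurora A/B ratio of these IC50s.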

The target of series [2] is T2, Aurora kinase B (Homo sapiens, UniProt Q96GD4). The series can be described thus: Inhibition of Aurora B (unknown origin) using FAM-labelled peptide as substrate pretreated for 10 mins followed by substrate addition and measured after 60 mins by fluorescence assay. An outline of the steps:
as §1

Series [3] deals with HeLa. Kind of series: Antiproliferative activity against human HeLa cells after 48 hrs by CCK8 assay. It counts as functional, cell-based. The following applies: Homo sapiens, HeLa, 48 h; read-out: IC50. In general terms: Tetrazolium dyes change colour on reduction, which living cells bring about.
Series [4] relates to DU-145. Kind of series: Antiproliferative activity against human DU145 cells after 48 hrs by CCK8 assay. The series is classed as functional, cell-based. The following applies: DU-145, 48 h.
In series [5] the test system is MOLT-4. The series can be described thus: Antiproliferative activity against human MOLT4 cells after 48 hrs by CCK8 assay. It counts as functional, cell-based. The note with it: Homo sapiens, MOLT-4, 48 h; read-out: IC50.
Series [6] has as its system MDA-MB-231. Kind of series: Antiproliferative activity against human MDA-MB-231 cells after 48 hrs by CCK8 assay. It counts as functional, cell-based. The note with it: MDA-MB-231, 48 h.
The subject of series [7] is SK-BR-3. The series can be described thus: Antiproliferative activity against human SKBR3 cells after 48 hrs by CCK8 assay. It counts as functional, cell-based. The note with it: Homo sapiens, SK-BR-3, 48 h; read-out: IC50.
The target of series [8] is T2, Aurora kinase B. Kind of series: Inhibition of Aurora B in human 293T cells assessed as reduction in histone H3 phosphorylation at Ser10 residue at 1 to 2 uM after 24 hrs by Western blot analysis. The series is classed as cell-based. An outline of the steps: (§2)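 293T cells treated 24 h with increasing doses or 0.1% DMSO control; lysates probed by Western blot for p-Aurora A (Thr288) and p-histone H3 (Ser10), with GAPDH as loading control.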
A general note: Immunoblotting shows a protein as a band on a membrane.

The target of series [9] is T3, Aurora kinase A (Homo sapiens) (UniProt O14965).
T3 sequence (whole entry): T1 sequence (O14965 whole entry)
The series can be described thus: Inhibition of Aurora A phosphorylation at Thr288 residue in human 293T cells at 1 uM after 24 hrs by western blot analysis. The series is classed as cell-based. The procedure, abridged: as §2

Series [10] has as its system MDA-MB-231. Kind of series: Cell cycle arrest in human MDA-MB-231 cells assessed as accumulation at G2/M phase after 24 hrs by propidium iodide staining based flow cytometry. The series is classed as functional. An outline of the steps:
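MDA-MB-231 cells exposed to test compound at indicated doses, MLN8237, or 0.1% DMSO control for 24 h; cell-cycle distribution, including G2/M and 4N/8N populations, read by flow cytometry.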

In series [11] the test system is MDA-MB-231. The series can be described thus: Induction of apoptosis in human MDA-MB-231 cells assessed as annexin-V positive cells at 5 uM after 48 hrs by Annexin-V-FITC/propidium iodide staining based flow cytometry (reference value: 15.46 +/- 1.18%). The series is classed as functional. In general terms: Flow cytometry measures light scatter and fluorescence of single cells or particles in a stream.

Series [12] relates to MDA-MB-231. Kind of series: Induction of morphological changes in human MDA-MB-231 cells assessed as monopolar/multipolar spindle formation at 1 uM by DAPI staining based microscopic analysis. It counts as functional, cell-based. The procedure, abridged: (§3)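 MDA-MB-231 cells incubated 24 h with 1 µM compound or 0.1% DMSO; immunofluorescence imaging of centrosomes, spindles and nuclei at ×1000 to score spindle polarity and chromosome alignment at the metaphase plate.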

Series [13] has as its system MDA-MB-231. The series can be described thus: Induction of morphological changes in human MDA-MB-231 cells assessed as defects in chromosomal alignment at 1 uM by DAPI staining based microscopic analysis. It counts as functional, cell-based. The procedure, abridged:
as §3

For series [14], the system named is MDA-MB-231. Kind of series: Inhibition of colony formation in human MDA-MB-231 cells assessed as reduction in number of colonies at 3 uM after 7 days by crystal violet staining based assay. It counts as functional, cell-based. An outline of the steps:
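Colony formation of MDA-MB-231 cells grown 7 days with 3 µM compound or 0.1% DMSO; colony numbers counted and compared against control.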

Series [15] has as its system MDA-MB-231. The series can be described thus: Antitumor activity against human MDA-MB-231 cells xenografted in BALB/c athymic nude mouse assessed as reduction in tumor size at 30 mg/kg, ig administered every 2 days for 18 days. The series is classed as functional, organism-based. An outline of the steps: (§4)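 Nude mice with established MDA-MB-231 xenografts dosed intragastrically every 2 days for 18 days; vehicle control group; n=4 per group. Tumor volume estimated over time and compared by two-way repeated-measures ANOVA; dissected tumors weighed at end. Data as mean ±SD.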

Series [16] relates to MDA-MB-231. Kind of series: Antitumor activity against human MDA-MB-231 cells xenografted in BALB/c athymic nude mouse assessed as tumor weight at 30 mg/kg, ig administered every 2 days for 18 days (reference value: 1.7 +/- 0.84 g). It counts as functional. An outline of the steps: as §4
For series [17], the system named is Mus musculus. Kind of series: Toxicity in BALB/c athymic nude mouse xenografted with human MDA-MB-231 cells assessed as effect on kidney weight at 30 mg/kg, ig administered every 2 days for 18 days measured post last dose. It counts as organism-based. The following applies: in vivo, po. An outline of the steps:
(§5)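 Xenograft-bearing nude mice dosed intragastrically every 2 days for 18 days; body weight tracked throughout. After treatment ended, liver, lung, kidney and spleen weighed in untreated, vehicle and dosed groups; unpaired two-tailed t-test; mean ±SD, n=4.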

Series [18] has as its system Mus musculus. Kind of series: Toxicity in BALB/c athymic nude mouse xenografted with human MDA-MB-231 cells assessed as effect on lung weight at 30 mg/kg, ig administered every 2 days for 18 days measured post last dose. The note with it: in vivo, po. The series is classed as organism-based. An outline of the steps: as §5
Series [19] concerns Mus musculus. Kind of series: Toxicity in BALB/c athymic nude mouse xenografted with human MDA-MB-231 cells assessed as effect on RBC level at 30 mg/kg, ig administered every 2 days for 18 days measured post last dose. It counts as organism-based. The note with it: in vivo, po. The procedure, abridged: (§6)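 After the 18-day intragastric course (every 2 days), blood cell counts taken from untreated, vehicle and dosed mice; groups compared by unpaired two-tailed t-test; mean ±SD, n=4.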

For series [20], the system named is Mus musculus. The series can be described thus: Toxicity in BALB/c athymic nude mouse xenografted with human MDA-MB-231 cells assessed as effect on HGB level at 30 mg/kg, ig administered every 2 days for 18 days measured post last dose. It counts as organism-based. The following applies: in vivo, po. An outline of the steps: as §6
Series [21] deals with Mus musculus. Kind of series: Toxicity in BALB/c athymic nude mouse xenografted with human MDA-MB-231 cells assessed as effect on RDW-CV level at 30 mg/kg, ig administered every 2 days for 18 days measured post last dose. The series is classed as organism-based. The following applies: in vivo, po. An outline of the steps: as §6
Series [22] concerns Mus musculus. Kind of series: Toxicity in BALB/c athymic nude mouse xenografted with human MDA-MB-231 cells assessed as effect on HCT level at 30 mg/kg, ig administered every 2 days for 18 days measured post last dose. The series is classed as organism-based. The note with it: in vivo, po. The procedure, abridged:
as §6

Series [23] concerns Mus musculus. Kind of series: Toxicity in BALB/c athymic nude mouse xenografted with human MDA-MB-231 cells assessed as effect on MCV level at 30 mg/kg, ig administered every 2 days for 18 days measured post last dose. The series is classed as organism-based. The note with it: in vivo, po. The procedure, abridged: as §6
Series [24] relates to Mus musculus. The series can be described thus: Toxicity in BALB/c athymic nude mouse xenografted with human MDA-MB-231 cells assessed as effect on MCHC level at 30 mg/kg, ig administered every 2 days for 18 days measured post last dose. The series is classed as organism-based. The note with it: in vivo, po. An outline of the steps: as §6

pIC50: −log10 of the molar value. The source made the active and inactive calls. The rule behind the calls is not given here.

T2 sequence (Q96GD4 whole entry): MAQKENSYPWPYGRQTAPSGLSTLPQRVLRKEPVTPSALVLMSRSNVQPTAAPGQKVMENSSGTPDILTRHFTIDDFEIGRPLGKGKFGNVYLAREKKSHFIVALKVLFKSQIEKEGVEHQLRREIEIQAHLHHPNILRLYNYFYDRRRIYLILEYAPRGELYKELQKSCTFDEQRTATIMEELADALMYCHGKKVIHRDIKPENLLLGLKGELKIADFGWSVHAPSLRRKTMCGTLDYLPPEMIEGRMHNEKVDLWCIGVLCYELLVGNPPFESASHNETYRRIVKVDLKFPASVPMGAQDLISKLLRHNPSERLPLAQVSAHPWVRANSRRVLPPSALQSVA

In general, pIC50 refers to the IC50 on a negative log10 scale, so that one unit is a factor of ten. `CCOC(=O)C1CCN(c2ccc3c(Nc4cc(C)[nH]n4)nc(-c4ccccc4)nc3c2)CC1`: the pIC50 in series [1] was 7.42; in series [2], 5.60; in [3], 6.35; in series [4] it was 5.69; in [5], 6.09; in series [6] it was 5.92. The pIC50 in series [7] is 5.62. In series [8], the “inhibition (INH)” value was “Not Active”. Besides, the inhibition entry in series [9] was “Active”. Besides, the Activity entry is “Dose-dependent effect” in series [10]; 47.1% in [11]; 0.85 g in series [16]; “Non-Toxic” in [17]; “Non-Toxic” in [18]; “Non-Toxic” in series [19]. The Activity entry in series [20], in series [21], in [22], in series [23] and in [24] was “Non-Toxic” in each case. The result in series [12], in series [13], in series [14] and in [15] was Active.
